According to ChEMBL document CHEMBL2311293, “Discovery of agonists of cannabinoid receptor 1 with restricted central nervous system penetration aimed for treatment of gastroesophageal reflux disease” (J Med Chem, 2013):
Values after ≈ are worked out from the molar mass of the structure shown.

Tests used:
Cannabinoid receptor 1 [1] = molecular target: T1, Cannabinoid receptor 1 (Homo sapiens, UniProt P21554); experiment: Displacement of [3H]-CP55,940 from human CB1 receptor expressed in HEK293S cell membranes by scintillation counting analysis
T1 sequence (P21554 whole entry): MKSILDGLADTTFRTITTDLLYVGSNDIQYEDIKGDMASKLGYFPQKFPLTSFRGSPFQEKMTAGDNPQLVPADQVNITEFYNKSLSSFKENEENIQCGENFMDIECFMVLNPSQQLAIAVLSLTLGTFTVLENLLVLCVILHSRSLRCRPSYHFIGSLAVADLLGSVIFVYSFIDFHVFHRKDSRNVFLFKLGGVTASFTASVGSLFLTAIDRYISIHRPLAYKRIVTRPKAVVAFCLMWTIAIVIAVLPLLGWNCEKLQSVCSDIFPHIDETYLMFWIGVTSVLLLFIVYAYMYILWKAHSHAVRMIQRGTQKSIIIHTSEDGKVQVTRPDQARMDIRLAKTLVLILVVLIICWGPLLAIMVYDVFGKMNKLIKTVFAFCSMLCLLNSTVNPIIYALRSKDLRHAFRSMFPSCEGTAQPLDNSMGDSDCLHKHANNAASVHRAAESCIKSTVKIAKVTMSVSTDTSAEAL

Cannabinoid receptor 1 [2] = molecular target: T1, Cannabinoid receptor 1; experiment: Agonist activity at human CB1 receptor expressed in HEK293S cell membranes after 1 hr by GTPgamma[35S] binding assay relative to WIN 55,212-2
How it was run: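 HEK293S membranes with cloned human CB1 (5 µg protein/well) in Hepes buffer pH 7.4, 100 mM NaCl, 5 mM MgCl2, 1 mM EDTA, 0.1% BSA, 15 µM GDP final. GTPγ[35S] added to start, 1 h at rt, filtered, counted. Basal from 8 wells; maximum from 8 wells with 10 µM reference agonist. Emax expressed as % of that reference. 10-point curves; mean of three experiments.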

Cannabinoid receptor 1 [3] = molecular target: T1, Cannabinoid receptor 1; experiment: Agonist activity at human CB1 receptor expressed in HEK293S cell membranes after 1 hr by GTPgamma[35S] binding assay
Cannabinoid receptor 2 = Cannabinoid receptor 2 (Homo sapiens, UniProt P34972); experiment: Displacement of [3H]-CP55,940 from human CB2 receptor expressed in Sf9 cell membranes by scintillation counting analysis
Sequence of Cannabinoid receptor 2 (P34972 whole entry): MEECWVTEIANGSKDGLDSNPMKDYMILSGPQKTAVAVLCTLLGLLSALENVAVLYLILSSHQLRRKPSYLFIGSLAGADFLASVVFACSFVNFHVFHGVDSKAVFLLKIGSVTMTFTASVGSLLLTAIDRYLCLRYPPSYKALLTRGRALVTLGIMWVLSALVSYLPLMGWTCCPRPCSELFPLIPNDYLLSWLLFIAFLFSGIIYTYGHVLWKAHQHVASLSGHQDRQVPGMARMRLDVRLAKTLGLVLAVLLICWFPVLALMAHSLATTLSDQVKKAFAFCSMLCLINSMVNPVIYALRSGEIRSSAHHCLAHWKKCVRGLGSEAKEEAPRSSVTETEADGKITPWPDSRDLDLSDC
How it was run: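 Membranes from Sf9 cells expressing cloned hCB2 (baculovirus) in 50 mM Tris, 2.5 mM EDTA, 5 mM MgCl2, 0.5 mg/mL fatty-acid-free BSA, pH 7.4. 60 min at rt, GF/B filtration, scintillation counting. 10-point curves; IC50 mean of three independent experiments.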

[4] = Lipophilicity, log D of the compound; details: octanol/water
[5] = Ratio of drug level in brain to plasma in Sprague-Dawley rat; format: ADME, cell-free; details: Sprague-Dawley, brain and plasma, read-out: BPR
How it was run: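 Total brain-to-plasma ratio from in vivo Sprague-Dawley rat samples, compound given as 4 h constant-rate i.v. infusion to steady state.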

[6] = Ratio of unbound fraction in brain to plasma in Sprague-Dawley rat; format: ADME, cell-free
How it was run: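 Steady-state total brain/plasma ratio in Sprague-Dawley rats after 4 h constant-rate i.v. infusion, corrected by unbound fraction in brain (rat brain slices) and in plasma (equilibrium dialysis).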

[7] = Apparent permeability from apical to basolateral side in human Caco2 cells at pH 7.4; format: ADME, cell-based; details: Caco-2, pH 7.4
How it was run: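 Caco-2 monolayers at pH 7.4, apparent permeability measured for apical-to-basolateral transport.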

Cytochrome P450 3A4 = Cytochrome P450 3A4 (Homo sapiens, UniProt P08684); experiment: Inhibition of human recombinant CYP3A4 expressed in Escherichia coli cells; format: ADME
Sequence of Cytochrome P450 3A4 (P08684 whole entry): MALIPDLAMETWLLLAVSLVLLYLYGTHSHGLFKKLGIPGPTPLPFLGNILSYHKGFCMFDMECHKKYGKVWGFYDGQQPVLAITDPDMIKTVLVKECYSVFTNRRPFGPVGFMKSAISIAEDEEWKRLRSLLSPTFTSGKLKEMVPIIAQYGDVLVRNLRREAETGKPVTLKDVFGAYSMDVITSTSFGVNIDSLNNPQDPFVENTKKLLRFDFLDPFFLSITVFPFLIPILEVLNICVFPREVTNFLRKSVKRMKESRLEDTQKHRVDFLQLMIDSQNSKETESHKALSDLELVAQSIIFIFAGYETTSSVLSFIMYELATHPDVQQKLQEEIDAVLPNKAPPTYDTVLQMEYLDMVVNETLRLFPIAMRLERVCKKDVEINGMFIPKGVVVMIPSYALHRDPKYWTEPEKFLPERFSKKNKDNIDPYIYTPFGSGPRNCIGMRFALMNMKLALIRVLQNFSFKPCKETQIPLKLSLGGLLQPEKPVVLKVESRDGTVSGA

[8] = molecular target: Voltage-gated inwardly rectifying potassium channel KCNH2 (Homo sapiens, UniProt Q12809); experiment: Inhibition of human ERG expressed in CHO cells by patch clamp assay; format: cell-based
Sequence of Voltage-gated inwardly rectifying potassium channel KCNH2 (Q12809 whole entry): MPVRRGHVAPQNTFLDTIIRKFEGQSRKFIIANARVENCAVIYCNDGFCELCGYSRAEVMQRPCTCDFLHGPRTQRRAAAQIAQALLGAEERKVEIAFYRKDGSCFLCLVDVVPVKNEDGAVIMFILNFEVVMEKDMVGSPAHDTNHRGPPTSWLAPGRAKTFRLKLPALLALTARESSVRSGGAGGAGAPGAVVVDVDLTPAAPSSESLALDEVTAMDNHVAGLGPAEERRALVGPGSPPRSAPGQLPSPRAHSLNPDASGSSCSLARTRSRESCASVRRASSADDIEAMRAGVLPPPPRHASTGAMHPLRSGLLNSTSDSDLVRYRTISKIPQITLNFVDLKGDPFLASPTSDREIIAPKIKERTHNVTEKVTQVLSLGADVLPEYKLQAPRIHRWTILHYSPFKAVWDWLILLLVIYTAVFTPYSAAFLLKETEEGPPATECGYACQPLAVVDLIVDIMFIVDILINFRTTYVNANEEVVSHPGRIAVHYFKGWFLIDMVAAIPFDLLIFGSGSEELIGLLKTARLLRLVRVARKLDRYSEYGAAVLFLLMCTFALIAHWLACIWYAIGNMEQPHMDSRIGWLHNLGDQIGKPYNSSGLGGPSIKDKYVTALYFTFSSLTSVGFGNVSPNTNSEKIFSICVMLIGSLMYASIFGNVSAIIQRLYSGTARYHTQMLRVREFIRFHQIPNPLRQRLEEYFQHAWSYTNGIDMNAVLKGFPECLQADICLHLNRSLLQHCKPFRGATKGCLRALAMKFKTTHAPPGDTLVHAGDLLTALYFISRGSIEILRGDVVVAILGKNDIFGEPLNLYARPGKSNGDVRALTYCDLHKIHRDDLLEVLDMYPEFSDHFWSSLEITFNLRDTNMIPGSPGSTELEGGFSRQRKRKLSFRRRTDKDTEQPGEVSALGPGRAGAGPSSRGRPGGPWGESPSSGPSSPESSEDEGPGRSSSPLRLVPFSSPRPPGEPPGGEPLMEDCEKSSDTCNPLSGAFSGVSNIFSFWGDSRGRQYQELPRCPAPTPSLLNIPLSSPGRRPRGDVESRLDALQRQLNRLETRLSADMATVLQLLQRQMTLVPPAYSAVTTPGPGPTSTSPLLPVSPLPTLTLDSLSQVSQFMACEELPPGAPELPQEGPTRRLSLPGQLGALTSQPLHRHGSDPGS
How it was run: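 Patch clamp (IonWorks) in CHO cells expressing hERG.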

Cytochrome P450 2C9 = Cytochrome P450 2C9 (Homo sapiens, UniProt P11712); experiment: Inhibition of human recombinant CYP2C9 expressed in Escherichia coli cells; format: ADME
Sequence of Cytochrome P450 2C9 (P11712 whole entry): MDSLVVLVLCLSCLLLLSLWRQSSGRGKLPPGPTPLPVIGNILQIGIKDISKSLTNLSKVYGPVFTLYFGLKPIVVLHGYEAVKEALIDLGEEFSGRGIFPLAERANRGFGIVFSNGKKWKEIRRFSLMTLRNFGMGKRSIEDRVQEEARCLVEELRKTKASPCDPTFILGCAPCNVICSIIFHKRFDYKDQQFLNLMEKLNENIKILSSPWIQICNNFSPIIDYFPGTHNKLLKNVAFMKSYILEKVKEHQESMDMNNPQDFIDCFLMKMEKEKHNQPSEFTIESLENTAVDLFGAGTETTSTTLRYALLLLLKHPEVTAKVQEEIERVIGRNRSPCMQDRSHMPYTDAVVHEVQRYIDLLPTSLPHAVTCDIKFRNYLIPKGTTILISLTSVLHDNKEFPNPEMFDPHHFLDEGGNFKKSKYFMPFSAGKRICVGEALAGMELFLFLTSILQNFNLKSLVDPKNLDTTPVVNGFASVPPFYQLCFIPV

[9] = Solubility of the compound in Hank's balanced saline solution at pH 7.4 after 24 hrs by HPLC analysis; format: physicochemical
How it was run: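 Compound in DMSO added to Hanks balanced saline solution pH 7.4, shaken 24 h.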

[10] = Clearance in Sprague-Dawley rat at 2 umol/kg, iv; format: ADME, organism-based; details: in vivo
How it was run: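 Sprague-Dawley rats given 2 µmol/kg i.v.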

[11] = Oral bioavailability in Sprague-Dawley rat at 10 umol/kg; format: ADME, organism-based; details: in vivo
How it was run: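 Sprague-Dawley rats given 10 µmol/kg p.o., with i.v. reference dose of 2 µmol/kg.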

Compound	IC50 (Cannabinoid receptor 1 [1]) [nM]	Emax (Cannabinoid receptor 1 [2]) [%]	EC50 (Cannabinoid receptor 1 [3]) [nM]	IC50 (Cannabinoid receptor 2) [nM]	logD [4]	also measured
O=C(NCC1CCCCC1)c1cc(Cl)ccc1NC(=O)c1cccc2ccccc12	160	77	260	1800	7.8	–
O=C(Nc1cccnc1C(=O)NCC1CCOCC1)c1ccc2ncsc2c1	> 6700	–	–	> 10000	3.5	–
O=C(NCC1CCOCC1)c1ncccc1NC(=O)c1cccc2ccccc12	31	110	81	260	5.1	Kp [5]: 3
CN(C)Cc1ccc(C(=O)Nc2cccnc2C(=O)NCC2CCC2)c2ccccc12	–	100	180	190	–	–
O=C(NCC1CCC1)c1ncccc1NC(=O)c1ccc(Cn2cccc2)c2ccccc12	–	82	170	340	–	–
C[S@@+]([O-])Cc1ccc(C(=O)Nc2cccnc2C(=O)NCC2CCOCC2)c2ccccc12	21	100	31	–	2.9	BPR [6]: 0.03; Papp A→B [7]: 26 ×10⁻⁶ cm/s; Kp [5]: 0.031
O=C(NCC1CCCCC1)c1ncccc1NC(=O)c1cccc2ccccc12	10	110	24	110	8.1	–
O=C(NCC1CCCCC1)c1nccnc1NC(=O)c1cccc2ccccc12	91	120	480	1400	–	–
O=C(NCC1CCC1)c1ncccc1NC(=O)c1ccc(Cn2cccn2)c2ccccc12	13000	93	23	69	6.2	–
C[S+]([O-])Cc1ccc(C(=O)Nc2nccnc2C(=O)NCC2CCC2)c2ccccc12 (single isomer, unassigned)	–	110	–	–	–	–
C[S+]([O-])Cc1ccc(C(=O)Nc2nccnc2C(=O)NCC2CCC2)c2ccccc12 (stereo in doubt; 18f)	–	120	–	–	–	–
O=C(NCC1CCC1)c1ncccc1NC(=O)c1ccnc2ccccc12	28	94	79	82	–	–
C[S+]([O-])Cc1ccc(C(=O)Nc2cccnc2C(=O)NCC2CCOCC2)c2ccccc12 (configuration not stated)	49	110	87	2500	2.8	BPR [6]: 0.01; IC50 (Cytochrome P450 3A4): > 20000 nM; Papp A→B [7]: 23 ×10⁻⁶ cm/s; IC50 [8]: > 32000 nM; IC50 (Cytochrome P450 2C9): 19000 nM; solubility at 24 h [9]: 79 µM (≈ 36.8 µg/mL); clearance [10]: 14 mL/min/kg; bioavailability [11]: 31%; Kp [5]: 0.018
O=C(NCC1CCC1)c1nc(OCCOCCO)ccc1NC(=O)c1ccnc2ccccc12	10000	130	14	1200	4.1	–
O=C(Nc1cccnc1C(=O)NCC1CCOCC1)c1cccc2c1OCCO2	1200	–	–	5700	3.8	–
O=C(NCC1CCC1)c1nc(OCCO)ccc1NC(=O)c1ccnc2ccccc12	73000	51	120	2500	4	–
O=C(NCC1CCCCC1)c1cccnc1NC(=O)c1cccc2ccccc12	> 10000	–	–	> 10000	4.7	–
